Activity calls are given as the source filed them. The calls are words filed in the database; no cut-off is given here.
Experiments:
Neisseria meningitidis [1] = test: (§1) Inhibition of Neisseria meningitidis alpha-1,4-galactosyltransferase assessed as as consumption of donor UDP-Gal by measuring turnover rate at 0.1 to 50 uM using lactose as substrate preincubated for 20 mins followed by lactose and UDP-Gal addition measured after 20 mins by malachite green dye-based assay relative to total UDP-Gal used
Neisseria meningitidis [2] = test: as §1, with “assessed” for “assessed as”, “for 10” for “for 20”
Method in brief: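 Enzyme (DTT-activated) with MnCl2 5 mM, CIP 10 U/mL, lysozyme 1 mg/mL, 0.01% Triton, 13 mM HEPES pH 7.0 and inhibitor in DMSO (10% final) pre-incubated 10 min at 30 °C before UDP-Gal (28 µM) plus lactose (2 mM) added; 20 min at 30 °C; UDP read by malachite green at 620 nm versus UDP standard curve, background-corrected; triplicate.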

Neisseria meningitidis [3] = test: Inhibition of Neisseria meningitidis alpha-1,4-galactosyltransferase assessed as rate constant for enzyme activity at 2 uM using lactose as substrate preincubated with substrate measured after 20 mins in presence of UDP-Gal
Method in brief: (§2)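 Activity measured at a series of inhibitor concentrations (0.5-200 µM range overall) after pre-incubation with LgtC for 0, 5, 10, 20 and 30 min, using the pre-incubation protocols (lactose 2 mM, UDP-Gal 28 µM, 20 min at 30 °C, malachite green); % of DMSO control plotted semi-logarithmically versus pre-incubation time to give kobs; kobs versus concentration gave Ki and kinact; triplicate.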

Neisseria meningitidis [4] = test: Inhibition of Neisseria meningitidis alpha-1,4-galactosyltransferase assessed as rate constant for enzyme activity at 3 uM using lactose as substrate preincubated with substrate measured after 20 mins in presence of UDP-Gal; method in brief: as §2
Neisseria meningitidis [5] = test: Inhibition of Neisseria meningitidis alpha-1,4-galactosyltransferase assessed as consumption of donor UDP-Gal by measuring turnover rate at 0.1 to 50 uM using lactose as substrate in presence of UDP-Gal measured after 20 min by malachite green dye-based assay relative to total UDP-Gal used
Method in brief: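 No pre-incubation: DTT-activated LgtC with MnCl2 5 mM, CIP 10 U/mL, egg-white lysozyme 1 mg/mL, 0.01% Triton, 13 mM HEPES pH 7.0, lactose 2 mM, inhibitor in DMSO (10% final); started with UDP-Gal 28 µM, 20 min at 30 °C, 20-50% donor turnover. Malachite green read at 620 nm against a UDP calibration curve, background without acceptor subtracted, % of assay window; triplicate minimum; IC50 from sigmoidal fit.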

Neisseria meningitidis [6] = test: as §1, with “assessed” for “assessed as”, “for 30” for “for 20”
Neisseria meningitidis [7] = test: Inhibition of Neisseria meningitidis alpha-1,4-galactosyltransferase assessed as rate constant for enzyme activity at 1.5 uM using lactose as substrate preincubated with substrate measured after 20 mins in presence of UDP-Gal; method in brief: as §2
Neisseria meningitidis [8] = test: Binding affinity to Neisseria meningitidis alpha-1,4-galactosyltransferase assessed as covalent-enzyme adduct formation at 100 uM after 20 mins by mass spectroscopy; conditions: 50 uM, in the assay text read “at 50 uM” for “at 100 uM”
Method in brief: (§3)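 LgtC stock without DTT activation, diluted in 13 mM HEPES pH 7.0, incubated with inhibitor (100 or 50 µM, added in DMSO; 10% final DMSO) for 20 min at 30 °C; samples injected directly for electrospray MS to detect protein-inhibitor adducts.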

Neisseria meningitidis [9] = test: as §1, with “assessed” for “assessed as”, “for 180” for “for 20”
Neisseria meningitidis [10] = test: as §1, with “assessed” for “assessed as”, “for 5” for “for 20”
Neisseria meningitidis [11] = test: as §1, with “assessed” for “assessed as”, “100” for “50”
Neisseria meningitidis [12] = test: Inhibition of Neisseria meningitidis alpha-1,4-galactosyltransferase assessed as rate constant for enzyme activity at 100 uM using lactose as substrate preincubated with substrate measured after 20 mins in presence of UDP-Gal; method in brief: as §2
Neisseria meningitidis [13] = test: Inhibition of Neisseria meningitidis alpha-1,4-galactosyltransferase assessed as rate constant for enzyme activity at 200 uM using lactose as substrate preincubated with substrate measured after 20 mins in presence of UDP-Gal; method in brief: as §2
Neisseria meningitidis [14] = test: as §1, with “assessed” for “assessed as”, “to 100” for “to 50”, “for 60” for “for 20”
Neisseria meningitidis [15] = test: as §1, with “assessed” for “assessed as”, “to 100” for “to 50”, “for 180” for “for 20”
Neisseria meningitidis [16] = test: Binding affinity to Neisseria meningitidis alpha-1,4-galactosyltransferase assessed as covalent adduct formation at 100 uM after 20 mins by mass spectrometric analysis; conditions: TDE = time-dependent effect; method in brief: as §3
Neisseria meningitidis [17] = test: as §1, with “assessed” for “assessed as”, “to 100” for “to 50”, “for 30” for “for 20”
Neisseria meningitidis [18] = test: Inhibition of Neisseria meningitidis alpha-1,4-galactosyltransferase assessed as rate constant for enzyme activity at 6 uM using lactose as substrate preincubated with substrate measured after 20 mins in presence of UDP-Gal; method in brief: as §2
Neisseria meningitidis [19] = test: Inhibition of Neisseria meningitidis alpha-1,4-galactosyltransferase assessed as rate constant for enzyme activity at 15 uM using lactose as substrate preincubated with substrate measured after 20 mins in presence of UDP-Gal; method in brief: as §2
[20] = molecular target: Intestinal-type alkaline phosphatase (Bos taurus) (UniProt P19111); test: Inhibition of calf intestinal alkaline […] at 0.1 to 100 uM using UDP as substrate after 20 mins by malachite green dye-based assay
Neisseria meningitidis [21] = test: Binding affinity to Neisseria meningitidis alpha-1,4-galactosyltransferase assessed as covalent-enzyme adduct formation at 50 uM after 20 mins by mass spectroscopy; conditions: 100 uM, in the assay text read “at 100 uM” for “at 50 uM”; method in brief: as §3

Sequence of Intestinal-type alkaline phosphatase (Bos taurus) (P19111 20-506 limits assumed): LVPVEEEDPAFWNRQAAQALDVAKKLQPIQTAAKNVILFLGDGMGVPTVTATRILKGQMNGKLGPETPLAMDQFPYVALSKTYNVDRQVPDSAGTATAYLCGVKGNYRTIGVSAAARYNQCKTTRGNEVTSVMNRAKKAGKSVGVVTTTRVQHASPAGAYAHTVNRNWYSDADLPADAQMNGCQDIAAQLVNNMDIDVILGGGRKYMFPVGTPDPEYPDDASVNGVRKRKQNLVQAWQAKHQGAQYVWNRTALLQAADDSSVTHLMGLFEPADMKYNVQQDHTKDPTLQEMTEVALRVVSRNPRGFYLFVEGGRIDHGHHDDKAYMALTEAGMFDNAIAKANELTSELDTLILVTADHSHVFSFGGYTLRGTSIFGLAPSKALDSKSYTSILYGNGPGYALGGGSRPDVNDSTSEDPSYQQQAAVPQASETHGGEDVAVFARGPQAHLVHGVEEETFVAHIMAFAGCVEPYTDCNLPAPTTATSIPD

COc1ccc(/C=C2\C(=O)N(c3ccccc3)N=C2C(F)(F)F)cc1Br
inhibition (Neisseria meningitidis [1]): 32% | inhibition (Neisseria meningitidis [2]): 46% | K (Neisseria meningitidis [3]): 0.012 min⁻¹ | K (Neisseria meningitidis [4]): 0.025 min⁻¹ | inhibition (Neisseria meningitidis [5]): 30% | inhibition (Neisseria meningitidis [6]): 32% | K (Neisseria meningitidis [7]): 0.017 min⁻¹ | Activity (Neisseria meningitidis [8]): Active | inhibition (Neisseria meningitidis [9]): 26% | inhibition (Neisseria meningitidis [10]): 32%

O=C1/C(=C\c2cccc(OCc3ccccc3)c2)C(C(F)(F)F)=NN1c1ccccc1
inhibition (Neisseria meningitidis [11]): 27% | K (Neisseria meningitidis [12]): 0.072 min⁻¹ | K (Neisseria meningitidis [13]): 0.079 min⁻¹ | inhibition (Neisseria meningitidis [14]): 29% | inhibition (Neisseria meningitidis [15]): 19% | Activity (Neisseria meningitidis [16]): Tde | inhibition (Neisseria meningitidis [17]): 24% | K (Neisseria meningitidis [18]): 0.01 min⁻¹ | K (Neisseria meningitidis [19]): 0.021 min⁻¹ | inhibition [20]: inactive | Activity (Neisseria meningitidis [21]): Active
